Data set [1] addresses T1, Mast/stem cell growth factor receptor Kit (Homo sapiens, UniProt P10721). The data set is described as follows: Inhibition of recombinant C-terminal polyhistidine-tagged human c-KIT expressed in mammalian expression system using Tyr 06 peptide as substrate measured after 1hr by FRET based Z'Lyte assay.
The target in data set [2] is Tyrosine-protein kinase ABL1 (Homo sapiens, UniProt P00519). Description: Inhibition of C-terminal His-tagged human ABL1 expressed in baculovirus infected SF9 cells assessed as residual activity at 1 uM using Tyr 02 peptide as substrate measured after 1 hr by FRET based Z'Lyte assay relative to control.
Sequence of Tyrosine-protein kinase ABL1 (P00519 whole entry, the tested form may be a part): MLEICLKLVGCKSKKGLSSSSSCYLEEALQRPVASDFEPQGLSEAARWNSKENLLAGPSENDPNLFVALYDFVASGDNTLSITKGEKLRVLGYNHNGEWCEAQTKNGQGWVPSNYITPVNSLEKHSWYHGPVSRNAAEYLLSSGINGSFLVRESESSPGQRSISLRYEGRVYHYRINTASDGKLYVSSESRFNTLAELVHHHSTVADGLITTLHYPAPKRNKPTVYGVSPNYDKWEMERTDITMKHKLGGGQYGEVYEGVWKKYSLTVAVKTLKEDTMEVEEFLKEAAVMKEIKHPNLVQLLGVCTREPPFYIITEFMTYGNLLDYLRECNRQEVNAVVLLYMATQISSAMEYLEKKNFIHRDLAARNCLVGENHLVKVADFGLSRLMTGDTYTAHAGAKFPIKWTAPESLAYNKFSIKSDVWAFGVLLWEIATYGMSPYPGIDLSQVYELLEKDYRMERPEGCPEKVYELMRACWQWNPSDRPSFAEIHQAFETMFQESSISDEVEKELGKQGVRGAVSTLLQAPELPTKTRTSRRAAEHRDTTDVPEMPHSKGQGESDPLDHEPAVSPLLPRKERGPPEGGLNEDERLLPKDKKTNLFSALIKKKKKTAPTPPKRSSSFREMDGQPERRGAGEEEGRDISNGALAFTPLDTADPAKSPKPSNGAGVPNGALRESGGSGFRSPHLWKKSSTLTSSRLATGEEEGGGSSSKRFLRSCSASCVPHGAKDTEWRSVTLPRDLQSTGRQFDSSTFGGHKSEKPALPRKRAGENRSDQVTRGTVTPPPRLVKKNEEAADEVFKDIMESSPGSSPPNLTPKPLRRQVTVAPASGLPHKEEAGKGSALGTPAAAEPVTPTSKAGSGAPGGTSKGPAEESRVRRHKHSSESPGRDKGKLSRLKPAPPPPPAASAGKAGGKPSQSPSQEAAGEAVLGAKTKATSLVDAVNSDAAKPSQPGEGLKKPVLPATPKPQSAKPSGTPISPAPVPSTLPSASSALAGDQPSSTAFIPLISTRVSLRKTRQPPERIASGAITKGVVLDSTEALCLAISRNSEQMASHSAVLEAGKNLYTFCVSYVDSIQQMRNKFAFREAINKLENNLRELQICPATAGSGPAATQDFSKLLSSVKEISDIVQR
The target of data set [3] is Tyrosine-protein kinase Blk (Homo sapiens, UniProt P51451). The data set is described as follows: Inhibition of full length recombinant His-tagged human BLK cytoplasmic domain expressed in baculovirus expression system measured after 1 hr by FRET based Z'Lyte assay. Put shortly:
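Z'-LYTE FRET biochemical kinase assay run by Invitrogen on selected kinases identified from binding profiling; IC50 from dose-response.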

Data set [4] has as its target Macrophage colony-stimulating factor 1 receptor (Homo sapiens, UniProt P07333). Description: Inhibition of recombinant His-tagged human CSF1R cytoplasmic domain expressed in baculovirus expression system assessed as residual activity at 1 uM measured after 1 hr by FRET based Z'Lyte assay relative to control.
Data set [5] has as its system BaF3. The data set is described as follows: Inhibition of BCR/ABL p210 fusion protein M356T mutant (unknown origin) expressed in BAF3 cells assessed as growth inhibition measured after 72 hrs by CellTiter-Glo or CCK8 assay. In kind it is cell-based. The conditions noted are these: Homo sapiens. Put shortly:
(§1)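 BaF3 lines were made by retroviral transduction with kinase-fusion MSCV vectors packaged in HEK293T cells. Cells were selected with puromycin for 48 h, then selected again without IL-3 so growth depends on the introduced kinase. […] They were seeded at 1 to 2.5×10^4 cells/mL with compound dilutions and incubated 72 h. Viability was read by CellTiter-Glo luminescence or CCK-8 absorbance (450/655 nm), normalized to DMSO control; GI50 was curve-fitted from triplicate tests.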

The subject of data set [6] is BaF3. The data set is described as follows: Inhibition of BCR/ABL p210 fusion protein F317L mutant (unknown origin) expressed in BAF3 cells assessed as growth inhibition measured after 72 hrs by CellTiter-Glo or CCK8 assay. In kind it is cell-based. The conditions noted are these: Homo sapiens. The procedure, abridged:
as §1
Background: In ATP-based viability assays light output follows the ATP content of the culture.

Data set [7] deals with Mast/stem cell growth factor receptor Kit (Homo sapiens), P10721 [V559D]. Description: Inhibition of Tel-fused c-KIT V559D mutant (unknown origin) expressed in BAF3 cells assessed as growth inhibition measured after 72 hrs by CellTiter-Glo or CCK8 assay. In kind it is cell-based. Put shortly: as §1
Sequence of Mast/stem cell growth factor receptor Kit (Homo sapiens), P10721 [V559D] (P10721 whole entry V559D, the tested form may be a part): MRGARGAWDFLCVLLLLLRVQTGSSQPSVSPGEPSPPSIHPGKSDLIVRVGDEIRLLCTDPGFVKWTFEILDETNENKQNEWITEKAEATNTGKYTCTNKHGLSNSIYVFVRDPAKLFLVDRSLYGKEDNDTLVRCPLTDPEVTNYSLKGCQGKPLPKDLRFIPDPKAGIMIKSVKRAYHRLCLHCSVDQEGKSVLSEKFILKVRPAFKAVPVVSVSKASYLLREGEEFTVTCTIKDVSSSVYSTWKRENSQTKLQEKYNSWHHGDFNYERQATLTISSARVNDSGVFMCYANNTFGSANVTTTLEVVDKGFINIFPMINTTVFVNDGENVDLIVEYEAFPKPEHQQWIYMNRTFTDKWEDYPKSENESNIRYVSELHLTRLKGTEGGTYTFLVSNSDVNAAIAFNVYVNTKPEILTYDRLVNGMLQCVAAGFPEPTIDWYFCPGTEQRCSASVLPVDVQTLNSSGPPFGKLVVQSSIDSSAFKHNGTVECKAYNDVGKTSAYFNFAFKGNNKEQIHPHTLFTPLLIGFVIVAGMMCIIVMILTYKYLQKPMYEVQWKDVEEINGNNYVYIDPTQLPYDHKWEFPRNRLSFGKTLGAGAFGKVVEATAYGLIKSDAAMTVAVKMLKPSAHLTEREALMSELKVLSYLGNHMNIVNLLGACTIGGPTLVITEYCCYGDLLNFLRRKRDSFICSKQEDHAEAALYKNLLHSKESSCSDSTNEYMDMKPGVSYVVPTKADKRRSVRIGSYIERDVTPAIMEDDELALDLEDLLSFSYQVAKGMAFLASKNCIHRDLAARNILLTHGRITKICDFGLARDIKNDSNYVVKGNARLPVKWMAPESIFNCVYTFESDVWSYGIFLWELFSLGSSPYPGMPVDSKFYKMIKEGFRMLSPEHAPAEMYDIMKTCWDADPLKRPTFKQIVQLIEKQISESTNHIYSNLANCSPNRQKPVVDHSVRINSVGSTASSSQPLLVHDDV
Data set [8] deals with Mast/stem cell growth factor receptor Kit (Homo sapiens), P10721 [N822K]. The data set is described as follows: Inhibition of Tel-fused c-KIT N822K mutant (unknown origin) expressed in BAF3 cells assessed as growth inhibition measured after 72 hrs by CellTiter-Glo or CCK8 assay. Format: cell-based. Put shortly: as §1
Sequence of Mast/stem cell growth factor receptor Kit (Homo sapiens), P10721 [N822K] (P10721 whole entry N822K, the tested form may be a part): as the sequence (P10721 whole entry V559D, the tested form may be a part) above, with D559V, N822K counted along it
Data set [9] relates to Mast/stem cell growth factor receptor Kit (Homo sapiens), P10721 [T670I]. Description: Inhibition of Tel-fused c-KIT T670I mutant (unknown origin) expressed in BAF3 cells assessed as growth inhibition measured after 72 hrs by CellTiter-Glo or CCK8 assay. Format: cell-based. The procedure, abridged: as §1
Sequence of Mast/stem cell growth factor receptor Kit (Homo sapiens), P10721 [T670I] (P10721 whole entry T670I, the tested form may be a part): as the sequence (P10721 whole entry V559D, the tested form may be a part) above, with D559V, T670I counted along it
In data set [10] the target is T2, BCR/ABL p210 fusion protein (Homo sapiens, UniProt A1Z199). The data set is described as follows: Inhibition of BCR/ABL p210 fusion protein autophosphorylation at Y245 in human K562 cells measured after 2 hrs by immunoblotting. In kind it is cell-based. The procedure, abridged:
(§2)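 After an ice-cold PBS wash, cells were lysed in RIPA buffer (50 mM Tris pH 8.0) with protease and phosphatase inhibitors, and protein was quantified by BCA. Lysates were run on SDS-PAGE, transferred to PVDF and blocked in 5% milk/TBST. Phospho- and total proteins were probed by immunoblot with ECL detection; β-actin served as loading control.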
On the technique in general: Immunoblotting shows a protein as a band on a membrane.
Target sequence in this assay (A1Z199 whole entry, the tested form may be a part): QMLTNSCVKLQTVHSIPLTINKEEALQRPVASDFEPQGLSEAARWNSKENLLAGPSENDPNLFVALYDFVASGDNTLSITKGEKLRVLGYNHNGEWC

Data set [11] has as its target T2, BCR/ABL p210 fusion protein. Description: Inhibition of BCR/ABL p210 fusion protein mediated signaling pathways assessed as reduction in CrkL phosphorylation at Y207 in human K562 cells at 0.01 to 3 uM measured after 2 hrs by immunoblotting. Format: cell-based. Put shortly: as §2
Target sequence in this assay (A1Z199 1-97): as the sequence (A1Z199 whole entry, the tested form may be a part) above
The target is the same in data set [12]. The data set is described as follows: Inhibition of BCR/ABL p210 fusion protein mediated signaling pathways assessed as reduction in Stat5 phosphorylation at Y694 in human MEG01 cells at 0.01 to 3 uM measured after 2 hrs by immunoblotting. The conditions noted are these: MEG-01. In kind it is cell-based. Put shortly:
as §2
Target sequence in this assay (A1Z199 1-97): as the sequence (A1Z199 whole entry, the tested form may be a part) above

The target in data set [13] is T1, Mast/stem cell growth factor receptor Kit. The data set is described as follows: Inhibition of c-KIT mediated signaling pathways assessed as reduction in Stat3/5 phosphorylation at Y705/Y694 in human GISTT1 cells at 0.03 to 10 uM measured after 2 hrs by immunoblotting. In kind it is cell-based. The procedure, abridged:
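GIST-T1 cells treated with DMSO or serially diluted compound for 2 h. Cells lysed in RIPA buffer with protease/phosphatase inhibitors, protein quantified by BCA, SDS-PAGE, PVDF transfer, milk block, primary/secondary antibodies, ECL detection; beta-actin loading control.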

Data set [14] has the same target. The data set is described as follows: Inhibition of c-KIT mediated signaling pathways assessed as reduction in S6 phosphorylation at S235/236 in human GIST882 cells at 0.03 to 10 uM measured after 2 hrs by immunoblotting. In kind it is cell-based. The procedure, abridged: as §2
The nature of data set [15]: Cell cycle arrest in human MEG01 cells assessed as accumulation at G0/G1 phase at 0.3 uM after 24 hrs by propidium iodide/RNase staining based flow cytometry. Format: functional. The conditions noted are these: MEG-01. The procedure, abridged:
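Cells were exposed to serially diluted compound, then fixed in cold 70% ethanol overnight at -20 °C. They were stained with PI/RNase buffer for DNA-content cell-cycle analysis.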
On the technique in general: Flow cytometry measures light scatter and fluorescence of single cells or particles in a stream.

The test system of data set [16] is KU812 cell line. The data set is described as follows: Induction of apoptosis in human KU812 cells assessed as increase in cleaved caspase-3 level at 0.1 to 3 uM by Western blot analysis. Format: functional, cell-based. Put shortly:
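Cells were treated with DMSO or serially diluted compound for the indicated periods. They were washed in ice-cold PBS and lysed in RIPA buffer with protease/phosphatase inhibitors, and protein was quantified by BCA. Lysates were resolved by SDS-PAGE, transferred to PVDF and blocked in 5% milk/TBST. Blots were probed for PARP and caspase-3, with β-actin as loading control, and detected by ECL.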

A short description of data set [17]: Tmax in Sprague-Dawley rat at 1 mg/kg, iv. In kind it is ADME, organism-based. The conditions noted are these: in vivo. The procedure, abridged: (§3)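 Male Sprague-Dawley rats, 6-8 weeks old, fasted overnight, dosed iv or po. Jugular vein blood (~0.2 mL, heparin) sampled at 1 min to 8 h (iv) or 5 min to 24 h (po). Plasma separated by centrifugation at 2-8 °C and stored at -80 °C before analysis.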

A short description of data set [18]: Tmax in Sprague-Dawley rat at 10 mg/kg, po. The conditions noted are these: in vivo. In kind it is ADME, organism-based. Put shortly:
as §3

Data set [19] has as its system K562. Description: Antiproliferative activity against human K562 cells xenografted in nu/nu mouse administered daily via oral gavage measured 28 days post compound treatment by Ki-67 staining based assay. Format: functional, cell-based. The procedure, abridged: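 K562 xenograft tumors were taken after daily oral dosing. Tissue was fixed in 10% neutral-buffered formalin, paraffin-embedded and cut into 6-micron sections. […] Detection used DAB with a hematoxylin counterstain.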

For data set [20], the system named is K562. The data set is described as follows: Induction of apoptosis in human K562 cells xenografted in nu/nu mouse administered daily via oral gavage measured 28 days post compound treatment by TUNEL staining based assay. In kind it is functional, cell-based. Put shortly: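 K562 xenograft tumors from daily orally dosed mice were fixed in 10% neutral-buffered formalin and paraffin-embedded. Six-micron sections were TUNEL-stained to detect apoptotic nuclei.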

Data set [21] addresses T1, Mast/stem cell growth factor receptor Kit. The conditions noted are these: GISTT1, 1 uM.
Data set [22] has the same target. The conditions noted are these: 1 uM.

Active and inactive are the calls of the source. No cut-off for these calls is given here.

T1 sequence (P10721 whole entry): as the sequence (P10721 whole entry V559D, the tested form may be a part) above, with D559V counted along it
Sequence of Tyrosine-protein kinase Blk (P51451 whole entry, the tested form may be a part): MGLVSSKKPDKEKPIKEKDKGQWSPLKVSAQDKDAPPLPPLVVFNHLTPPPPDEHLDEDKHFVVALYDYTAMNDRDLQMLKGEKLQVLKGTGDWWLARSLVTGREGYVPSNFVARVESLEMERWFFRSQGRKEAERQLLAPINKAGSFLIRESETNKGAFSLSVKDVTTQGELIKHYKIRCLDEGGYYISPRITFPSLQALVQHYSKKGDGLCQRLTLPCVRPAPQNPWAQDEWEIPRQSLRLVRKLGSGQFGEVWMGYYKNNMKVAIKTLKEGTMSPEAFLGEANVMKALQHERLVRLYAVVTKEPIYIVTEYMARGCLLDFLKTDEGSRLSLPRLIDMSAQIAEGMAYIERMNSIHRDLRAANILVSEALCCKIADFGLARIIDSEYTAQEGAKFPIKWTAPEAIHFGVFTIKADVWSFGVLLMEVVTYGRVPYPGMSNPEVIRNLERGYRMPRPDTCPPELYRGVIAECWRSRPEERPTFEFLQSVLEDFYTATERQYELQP
Sequence of Macrophage colony-stimulating factor 1 receptor (P07333 whole entry, the tested form may be a part): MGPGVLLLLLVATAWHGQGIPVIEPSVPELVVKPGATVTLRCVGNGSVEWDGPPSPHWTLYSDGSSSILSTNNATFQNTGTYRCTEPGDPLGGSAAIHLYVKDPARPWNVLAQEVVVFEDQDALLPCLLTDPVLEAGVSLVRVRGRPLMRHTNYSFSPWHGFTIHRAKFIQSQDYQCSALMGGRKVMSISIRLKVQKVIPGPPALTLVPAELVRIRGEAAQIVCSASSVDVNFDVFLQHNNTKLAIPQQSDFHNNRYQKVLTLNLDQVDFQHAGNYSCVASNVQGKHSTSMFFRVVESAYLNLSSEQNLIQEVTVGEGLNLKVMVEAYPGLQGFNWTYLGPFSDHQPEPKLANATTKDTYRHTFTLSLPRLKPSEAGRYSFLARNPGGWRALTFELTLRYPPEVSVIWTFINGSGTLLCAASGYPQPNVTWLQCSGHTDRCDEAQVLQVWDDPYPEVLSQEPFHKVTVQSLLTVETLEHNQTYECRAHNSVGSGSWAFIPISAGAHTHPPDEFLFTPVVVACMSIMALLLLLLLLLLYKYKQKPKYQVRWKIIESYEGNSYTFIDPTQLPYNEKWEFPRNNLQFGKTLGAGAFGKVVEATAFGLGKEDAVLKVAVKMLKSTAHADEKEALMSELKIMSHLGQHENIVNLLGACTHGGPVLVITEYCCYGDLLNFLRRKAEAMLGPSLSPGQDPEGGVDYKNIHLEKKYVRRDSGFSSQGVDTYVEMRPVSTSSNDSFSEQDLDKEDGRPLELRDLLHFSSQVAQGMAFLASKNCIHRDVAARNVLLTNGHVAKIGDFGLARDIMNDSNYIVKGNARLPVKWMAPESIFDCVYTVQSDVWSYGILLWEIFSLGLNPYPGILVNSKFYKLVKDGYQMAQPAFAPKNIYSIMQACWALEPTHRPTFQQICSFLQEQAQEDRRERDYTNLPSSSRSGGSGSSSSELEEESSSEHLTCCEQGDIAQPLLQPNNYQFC

A word on the IC50: it is the concentration that gives 50% inhibition. Broadly, the GI50 is the concentration giving 50% growth inhibition. The term EC50 denotes the midpoint of the concentration-response curve. What is called Tmax is the time at which the peak concentration occurs. Turning to `Cc1ccc(C(=O)N2CCC(Oc3cc(NC(=O)c4ccc(CN5CCN(C)CC5)c(C(F)(F)F)c4)ccc3C)CC2)cn1`, the IC50 in [1] was 75 nM; in [3] it was 81 nM. Besides, the Activity was 0.3% in [2], 0.3% in [4], “Dose-dependent effect” in [19] and “Dose-dependent effect” in data set [20]. Also, the GI50 was 270 nM in data set [5]; 670 nM in data set [6]; 78 nM in data set [7]; 124 nM in data set [8]; 1850 nM in data set [9]. The same compound came in with an EC50 in data set [10] of less than 100 nM. Further, the inhibition entry in data set [11], in [12], in data set [13] and in data set [14] was “Active” each time. Also, the result in data set [15] and in data set [16] was Active. Besides, the Tmax worked out at 1.02 min in data set [17] and 6 h in [18].

Take `Cc1ccc(NC(=O)c2ccc(CN3CCN(C)CC3)cc2)cc1Nc1nccc(-c2cccnc2)n1` [IMATINIB]: the inhibition result in data set [21] and in data set [22] was “Active” each time.

These data come from ChEMBL document CHEMBL3877303 (J Med Chem, 2017).
